Screening results from PubChem.
CSC inhib = cancer stem cell inhibition. cancer stem cell-like cells viability, luminescence. inhibition, % at 7.5 µM. hit rate 1.1% among 300,000; in the data active = inhibition above about 75%; tested in HMLE shEcad cells
XBP1 UPR activ = activators of adaptive arm of unfolded protein response (XBP1); activation, % at 20 µM; hit rate 0.33% among 330,000; CHO-XBP1 luciferase reporter, IRE1-XBP1 UPR activation, luminescence; percent of tunicamycin response, DMSO as zero;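 active = versus positive control, 20 µM dose yields 30% or more activation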;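 also: 100% = tunicamycin at 10 µg/mL and 0% = DMSO only wells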
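Test system: CHO-XBP1 luciferase reporter cells | Buffer or medium: Serum-containing F12 medium, 10% FBS | Schedule: 6 h compound exposure at 37 °C, 5% CO2 | Detection: Steady-Glo luciferase glow luminescence, 10 min after reagent addition | Read-out basis: Activation, % of tunicamycin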
T cruzi repl = T. cruzi replication inhibition; T. cruzi beta-gal in NIH3T3, luminescence, 90 h; inhibition, % (test concentration not listed); hit rate 1.4% among 300,000; AID 1885;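 active = mean inhibition across valid replicates above about 55%, limit read from the data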;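 also: signal also drops with host cell toxicity which is not excluded here; 0% = plate median of DMSO wells and 100% = zero luminescence signal; higher percent means less beta-gal luminescence so fewer parasites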
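Material: NIH/3T3 host cells with β-galactosidase reporter T. cruzi; Input: 5,000 host fibroblasts per well; Medium: DMEM, 2% fetal bovine serum; Compound: 50 nL DMSO compound solution per well; Schedule: 3 h host attachment, then at least 90 h co-culture; Detection: luminescent β-galactosidase signal after 60 min lysis.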
Mdm2 MdmX PPI = disrupts the human Mdm2-MdmX interaction. AID 485346. SaOS-2 split-luciferase Mdm2/MdmX complementation, luminescence. inhibition, % at 8 µM. O15151+Q00987. hit rate 3% among 330,000;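 active = inhibition of at least 50% at 8 µM in the primary screen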
Target sequence (O15151 whole entry, looked up): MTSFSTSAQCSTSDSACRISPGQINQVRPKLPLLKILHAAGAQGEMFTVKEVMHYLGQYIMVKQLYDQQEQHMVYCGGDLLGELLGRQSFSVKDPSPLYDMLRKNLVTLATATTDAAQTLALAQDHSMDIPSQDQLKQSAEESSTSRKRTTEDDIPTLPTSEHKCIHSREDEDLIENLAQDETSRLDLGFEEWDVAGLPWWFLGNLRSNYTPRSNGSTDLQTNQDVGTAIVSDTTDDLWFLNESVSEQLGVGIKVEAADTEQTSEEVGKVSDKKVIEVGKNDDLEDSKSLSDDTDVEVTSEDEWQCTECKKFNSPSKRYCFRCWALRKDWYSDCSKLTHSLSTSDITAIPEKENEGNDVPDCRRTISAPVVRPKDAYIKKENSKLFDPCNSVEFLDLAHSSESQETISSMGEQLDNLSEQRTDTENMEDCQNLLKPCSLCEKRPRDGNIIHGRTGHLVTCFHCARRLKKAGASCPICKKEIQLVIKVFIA
Target sequence (Q00987 whole entry, looked up): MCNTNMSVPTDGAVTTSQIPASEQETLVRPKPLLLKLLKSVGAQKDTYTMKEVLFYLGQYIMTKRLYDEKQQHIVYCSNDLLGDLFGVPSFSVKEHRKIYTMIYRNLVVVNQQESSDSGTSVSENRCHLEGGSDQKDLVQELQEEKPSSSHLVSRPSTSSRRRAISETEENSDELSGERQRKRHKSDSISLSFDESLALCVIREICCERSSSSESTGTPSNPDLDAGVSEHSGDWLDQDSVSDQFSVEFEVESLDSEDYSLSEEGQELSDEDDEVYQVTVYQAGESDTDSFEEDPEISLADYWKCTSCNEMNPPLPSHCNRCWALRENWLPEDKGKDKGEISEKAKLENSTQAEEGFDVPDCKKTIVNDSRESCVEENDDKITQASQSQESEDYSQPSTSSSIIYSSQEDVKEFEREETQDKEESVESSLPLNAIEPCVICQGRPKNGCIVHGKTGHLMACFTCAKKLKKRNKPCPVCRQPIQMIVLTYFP
CHOP UPR activ = activators of apoptotic arm of unfolded protein response (CHOP); CHO-CHOP luciferase reporter, UPR activation, luminescence; percent of tunicamycin response over DMSO baseline; activation, % at 10 µM; hit rate 0.34% among 330,000;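 active = at 10 µM dose, activation of 40% or more, normalized to positive control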;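 also: 100% = tunicamycin at 10 µg/mL and 0% = DMSO alone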
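System: CHO CHOP reporter cells. Amount: 500 cells per well. Buffer or medium: F12 medium, 10% FBS. Compound dosing: one dose, 10 µM in 0.5% DMSO. Incubation: 6 h compound exposure at 37 °C after overnight seeding. Technique: Steady-Glo luciferase luminescence. Benchmarks: tunicamycin and DMSO controls.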
Beta cell apopt = beta cell apoptosis inhibition | hit rate 0.8% among 300,000 | protection from apoptosis, % (no concentration beside the values) | AID 435005 | INS-1E cytokine-induced death, ATP luminescence, 48 h; percent of positive-control rescue, neutral wells zero;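 active = Every replicate reaches about 75%, or at least half do and their mean reaches it too, limit read from the data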;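 also: 0% = cytokine-treated negative control wells and 100% = positive control rescue; higher means more ATP so stronger rescue from cytokine killing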
* hit, by the source's call. Most compounds without a hit are left out; they make up all but 5% or so of the library.

For COCCn1c(SCC(=O)/C=C2\N(C)c3ccccc3C2(C)C)nnc1-c1ccncc1 the results were CSC inhib 6.7, XBP1 UPR activ 0.7, T cruzi repl 19.1, Mdm2 MdmX PPI -1.0, CHOP UPR activ -1.1 and Beta cell apopt 79.9*.
For Cc1nn(S(=O)(=O)c2ccc(Cl)cc2)c(C)c1Sc1ccc([N+](=O)[O-])cc1 the results were CSC inhib 6.6, T cruzi repl 61.7* and Beta cell apopt 85.9*.
For Cc1ccc(NC(=O)COC(=O)Cc2ccc(Br)cc2)cc1S(=O)(=O)N1CCOCC1 the results were CSC inhib -24.2, XBP1 UPR activ -2.2, Mdm2 MdmX PPI 20.9, CHOP UPR activ -0.3 and Beta cell apopt -3.2.
Screening CC(C)CC(=O)N1CCN(Cc2ccc(C(F)(F)F)cc2)CC1 returned CSC inhib -2.5, XBP1 UPR activ -1.6, T cruzi repl 4.9, Mdm2 MdmX PPI 10.9, CHOP UPR activ -0.8 and Beta cell apopt -5.0.
Cc1ccc2nc(/C(C#N)=C\c3cc(O)ccc3[N+](=O)[O-])[nH]c2c1 was read as CSC inhib -13.3, XBP1 UPR activ -2.4, T cruzi repl 3.8, Mdm2 MdmX PPI 11.5 and CHOP UPR activ 3.1.
`CCOc1ccc(-n2c(-c3ccc(Br)cc3)c[n+]3c2CCCCC3)cc1` gave CSC inhib -8.8, XBP1 UPR activ -3.5, T cruzi repl 82.7*, Mdm2 MdmX PPI 16.4, CHOP UPR activ -0.7 and Beta cell apopt 117.9*.
`CN(C)/C=C(\C#N)C(=O)N/N=C(\CC(=O)C(F)(F)F)c1ccco1` gave CSC inhib -11.5, XBP1 UPR activ 1.3, T cruzi repl -2.1, Mdm2 MdmX PPI 5.3, CHOP UPR activ -1.9 and Beta cell apopt -3.7.
`C/C(Cn1cnc([N+](=O)[O-])n1)=N\NC(=O)c1cccc(F)c1` gave CSC inhib 4.4, XBP1 UPR activ -0.4, T cruzi repl 62.8*, Mdm2 MdmX PPI 13.7, CHOP UPR activ 0.4 and Beta cell apopt -0.5.
Screening COc1ccccc1C(=O)Nc1cccc2nc(C)ccc12 returned CSC inhib -5.1, XBP1 UPR activ -0.5, T cruzi repl 1.2, Mdm2 MdmX PPI -25.4, CHOP UPR activ -1.6 and Beta cell apopt 3.4.
Clc1ccc2c(N/N=C/c3ccc(Br)cc3)ccnc2c1 was read as CSC inhib 97.8*, T cruzi repl 47.0 and Beta cell apopt 53.6.
For CCOc1cc(CNc2cccc3ccccc23)cc(Br)c1OCC(=O)NC(C)(C)C the results were CSC inhib 24.8, XBP1 UPR activ -4.9, T cruzi repl 54.5*, Mdm2 MdmX PPI 23.2, CHOP UPR activ -0.6 and Beta cell apopt 8.9.
Screening O=C(NNc1nc(-c2ccccc2)cs1)c1ccccc1 returned CSC inhib -9.0, XBP1 UPR activ 4.8, T cruzi repl -10.9, Mdm2 MdmX PPI 1.6, CHOP UPR activ 0.3 and Beta cell apopt -5.6.
CCCOc1cccc(CN2CCCCC2c2cccnc2)c1 (centres undefined) was read as CSC inhib -6.0, XBP1 UPR activ -2.6, T cruzi repl 55.1*, Mdm2 MdmX PPI -3.1, CHOP UPR activ -0.1 and Beta cell apopt -1.5.
Screening CCOC(=O)c1sc(=S)n(-c2ccccc2)c1N(C(C)=O)C(C)=O returned CSC inhib 16.0, XBP1 UPR activ -4.8, T cruzi repl -1.8, Mdm2 MdmX PPI 19.0, CHOP UPR activ -0.7 and Beta cell apopt -0.9.
Screening COc1ccc(/C=C/C(=O)Oc2ccc(C)c(C)c2)cc1OC returned CSC inhib -5.9, XBP1 UPR activ -0.2, T cruzi repl -4.2, Mdm2 MdmX PPI 3.9, CHOP UPR activ 3.5 and Beta cell apopt -6.4.
O=C(O)CCS(=O)(=O)c1nc(-c2cccs2)cc(C(F)(F)F)n1 was read as CSC inhib 2.8, XBP1 UPR activ -0.7, T cruzi repl -31.6, Mdm2 MdmX PPI 8.6, CHOP UPR activ 1.9 and Beta cell apopt -9.0.
Screening O=C1c2ccc3c4c(ccc(c24)C(=O)N1c1cccc(O)c1)CC3 returned CSC inhib 1.9, XBP1 UPR activ -4.1, T cruzi repl -8.3, Mdm2 MdmX PPI 3.8, CHOP UPR activ 0.3 and Beta cell apopt -8.9.
Screening Cc1cc(Cn2ccnc2)c(C)cc1Cn1ccnc1 returned CSC inhib -12.1, XBP1 UPR activ -2.4, T cruzi repl 59.1*, Mdm2 MdmX PPI -4.0, CHOP UPR activ -1.9 and Beta cell apopt -6.3.
Screening COc1ccc(-c2c(C#Cc3ccsc3)c3cc(Br)ccc3n2C)cc1 returned CSC inhib 32.9, XBP1 UPR activ -0.5, Mdm2 MdmX PPI -0.1, CHOP UPR activ -1.4 and Beta cell apopt -2.9.
COc1cc(NC(=O)COC(=O)Cn2cnc3c2c(=O)n(C)c(=O)n3C)cc(OC)c1 was read as XBP1 UPR activ -3.5, Mdm2 MdmX PPI 8.5 and CHOP UPR activ -1.5.
Screening Cc1ccc(C)c(Cn2nnc3c(=O)[nH]c(C4CCCN(S(=O)(=O)Cc5ccccc5)C4)nc32)c1 (centres undefined) returned XBP1 UPR activ 102.8*, T cruzi repl 1.8, Mdm2 MdmX PPI 8.3, CHOP UPR activ 0.7 and Beta cell apopt -0.8.
CC1(NC(=O)CCc2ccccc2)CCN(CCCc2ccccc2)C1=O (centres undefined) was read as CSC inhib -2.9, XBP1 UPR activ -2.5, Mdm2 MdmX PPI -1.4, CHOP UPR activ 2.6 and Beta cell apopt -0.7.
For O=C(/C=C/NNC(=O)c1ccccc1)c1ccc([N+](=O)[O-])cc1 the results were CSC inhib 20.2, XBP1 UPR activ -9.6, T cruzi repl 60.9*, Mdm2 MdmX PPI 41.5, CHOP UPR activ 0.6 and Beta cell apopt 94.9*.
`O=C(CCN1C(=O)/C(=C/c2ccccc2)SC1=S)Nc1ccccn1` gave CSC inhib 16.8, XBP1 UPR activ -2.9, T cruzi repl -14.4, Mdm2 MdmX PPI 5.4, CHOP UPR activ 1.2 and Beta cell apopt 0.1.
`COCCNC(=O)c1c[nH]c2ccc(S(=O)(=O)N3CCc4ccccc43)cc2c1=O` gave CSC inhib 84.3*, XBP1 UPR activ -1.8, T cruzi repl 20.1, Mdm2 MdmX PPI 21.3, CHOP UPR activ 0.3 and Beta cell apopt -17.4.
COc1ccc(-c2c(-c3ccccc3OC)oc3ccccc23)cc1F was read as CSC inhib 25.8, XBP1 UPR activ 0.4, Mdm2 MdmX PPI 1.2, CHOP UPR activ 4.8 and Beta cell apopt 1.0.
CCN(Cc1ccncc1)C(=O)c1cc(COc2ccc(C)c(C)c2)on1 was read as CSC inhib 25.2, XBP1 UPR activ -8.2, T cruzi repl 56.2*, Mdm2 MdmX PPI -13.8, CHOP UPR activ 1.3 and Beta cell apopt -9.1.
